The source of these data is PubChem BioAssay AID463073 (The Scripps Research Institute Molecular Screening Center, 2010).

Hit rate of the full screen: of about 2,000 compounds, about 10 (0.5%) were called active. The sample holds actives, similar compounds and a random draw of the others, so the mix is not that of the screen.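 How the source made its calls: active means inhibition above 30%; inactive means the rest.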

Sequence of Protein-arginine deiminase type-4 (Homo sapiens) (Q9UM07 whole entry, looked up): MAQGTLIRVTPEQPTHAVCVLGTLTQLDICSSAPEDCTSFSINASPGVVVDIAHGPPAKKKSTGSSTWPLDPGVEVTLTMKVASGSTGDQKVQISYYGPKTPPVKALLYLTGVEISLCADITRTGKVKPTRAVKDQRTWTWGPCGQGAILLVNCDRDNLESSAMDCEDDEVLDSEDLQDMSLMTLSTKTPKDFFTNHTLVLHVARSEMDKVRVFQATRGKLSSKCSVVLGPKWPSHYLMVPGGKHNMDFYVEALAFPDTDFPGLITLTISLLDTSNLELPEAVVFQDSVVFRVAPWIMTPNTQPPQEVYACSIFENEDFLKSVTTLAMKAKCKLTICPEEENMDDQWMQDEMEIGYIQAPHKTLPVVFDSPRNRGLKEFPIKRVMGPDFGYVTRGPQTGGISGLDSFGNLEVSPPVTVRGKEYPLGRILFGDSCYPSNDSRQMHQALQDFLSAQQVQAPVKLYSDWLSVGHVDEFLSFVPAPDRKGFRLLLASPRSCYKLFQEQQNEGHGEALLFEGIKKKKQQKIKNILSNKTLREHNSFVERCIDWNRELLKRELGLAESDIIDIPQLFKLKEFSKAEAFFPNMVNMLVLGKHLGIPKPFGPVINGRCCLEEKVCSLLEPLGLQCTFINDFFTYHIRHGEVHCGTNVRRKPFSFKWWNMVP

The assay has as its target Protein-arginine deiminase type-4 (Homo sapiens) (UniProt Q9UM07). The experiment in a line: blockers of protein arginine deiminase 4 – biochemical, fluorescence polarization, primary screen (AID 463073).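 Further: 0% = PAD4 with DMSO and 100% = wells lacking PAD4.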 The conditions noted are these: recombinant PAD4, RFA probe fluorescence polarization; at 5 µM; hits give high values. The essentials: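 system = recombinant PAD4 | amount = PAD4 at 2 µM in dispensed buffer, before additions | incubation = 30 min 25 °C preincubation, 5 h 37 °C labeling | measured by = FP, ex 525 nm, em 598 nm | replication = single well per compound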
For orientation: Polarisation of emitted light reports the rotation of a fluorescent probe.
A word on the inhibition: it is the relative decrease from the control value, in per cent. Regarding `CC(C)NS(=O)(=O)c1ccc(OCC(=O)Nc2cccc(F)c2)cc1`, the inhibition is 2.86% (inactive). For `CN(C)CCCNc1ncnc2c1cnn2-c1ccccc1`, the inhibition was -1.45% (inactive). As for `COc1ccc2c(C=O)cn(C)c2c1`, the inhibition is -2.41% (inactive). The same measure for `O=C(NCCc1nc2ccccc2[nH]1)c1cccc(Br)c1`: 2.09% (inactive). With `NS(=O)(=O)c1cc2c(cc1Cl)NC(CSCc1ccccc1)=NS2(=O)=O`, the inhibition is 0.58% (inactive). With `Cc1ccccc1-c1nn(-c2ccc(F)cc2F)cc1CNCCN(C)C`, the inhibition is -4.06% (inactive). The same measure for `CCOC(=O)c1c(C)oc2c1C(=O)c1ccccc1C2=O`: 61.9% (active); for `O=C1OC(c2ccccc2)=C/C1=C/c1cccs1`: -2.45% (inactive); for `Cn1nc(-c2ccccn2)nc2c(=O)n(C)c(=O)nc1-2`: 98.2% (active).

Regarding `O=C(O)CCn1c(=S)n(CCC(=O)O)c2ccccc21`, the inhibition was 3.98% (inactive). To `CCOC(=O)C1=C(C)N[C@@]2(O)c3ccccc3C(=O)[C@@]12O` belongs 5.29% (inactive); to `CCOC(=O)C(NC(C)=O)C(O)c1ccc([N+](=O)[O-])cc1` (centres undefined), 3% (inactive); to `COc1cc(C2Nc3ccccc3NC3=C2C(=O)CC(c2ccc(OC)c(OC)c2)C3)ccc1O` (centres undefined), -5.4% (inactive). Take `C=CCc1cccc2cc(C(=O)Nc3ccc(CC(=O)O)cc3)c(=O)oc12`: the inhibition was -4.46% (inactive). Turning to `COC(=O)C1[C@H]2C(=O)N(Cc3cccs3)C[C@]23C=C[C@H]1O3` (some centres undefined), the inhibition is 2.54% (inactive). For `COc1ccc(-c2nc(C)c(C(C)=O)n2O)cc1OC`, the inhibition was 2.19% (inactive). Consider `COC(=O)C1=C(C)N(C)C(=S)NC1c1ccc(Cl)cc1` (centres undefined), for which the inhibition is 0.42% (inactive). Turning to `C/C(=N\NC(=O)c1ccccc1[N+](=O)[O-])c1ccc(Br)s1`, the inhibition is -5.19% (inactive).

As to `Cc1cc(OC(=O)CNC(=O)OC(C)(C)C)c2c(C)cc(=O)oc2c1`, the inhibition is 22.1% (inactive).

As for `COc1ccc(C2=C(CN(C)C)C(c3ccccc3)c3ccccc3O2)cc1` (centres undefined), the inhibition is -1.24% (inactive). On to `CC(C)OC(=O)c1ccc(NC(=O)c2cncc(Br)c2)cc1`, for which the inhibition is 3.13% (inactive). Turning to `NC[C@H]1O[C@H](O[C@H]2[C@H](O)[C@@H](O[C@H]3O[C@H](CO)[C@@H](O)[C@H](N)[C@H]3O)[C@H](N)C[C@@H]2N)[C@H](N)C[C@@H]1O`, the inhibition is 0.78% (inactive).

`COc1ccc(-c2noc(-c3ccccc3-c3ccccc3)n2)cc1`: the inhibition is -3.61% (inactive).

In the case of `COC(=O)c1ccc(CC(=O)c2ccc(O)cc2O)o1`, the inhibition is 4.18% (inactive). As to `CN1C(=O)C(O)(CC(=O)c2ccccc2O)c2cc(Br)ccc21` (centres undefined), the inhibition is -1.81% (inactive). In the case of `COc1cc(OC)c2c(C)c(Cl)c(=O)oc2c1`, the inhibition is 5.74% (inactive). As for `COc1ccc(NS(=O)(=O)c2ccc(N)cc2)nn1`, the inhibition is 0.73% (inactive).

As for `C/C=C(/C(=C/C)c1ccc(O)cc1)c1ccc(O)cc1`, the inhibition was 0.21% (inactive).

Consider `Cc1nc2cc3ccccc3cc2c(=O)[nH]1`, for which the inhibition is -2.65% (inactive). As for `Cc1ccc(C(=O)NCCNC(=O)c2ccccc2)cc1`, the inhibition is -2.16% (inactive). Consider `COc1ccc(NC(=S)N2CCN(CCN3C(=O)c4cccc5cccc(c45)C3=O)CC2)cc1`, for which the inhibition is 2.54% (inactive). Consider `CC(=O)[C@@]1(O)CC[C@H]2[C@@H]3C[C@H](C)C4=CC(=O)C=C[C@]4(C)[C@@]3(F)[C@@H](O)C[C@@]21C`, for which the inhibition is -5.68% (inactive). To `CC(C)CC(=O)NC(NC(=O)CC(C)C)c1cccc([N+](=O)[O-])c1` belongs -2.91% (inactive); to `O=C1CC[C@@H](CN(Cc2ccccc2)Cc2cn[nH]c2-c2cc3ccccc3o2)N1`, -4.5% (inactive). On to `COc1ccc(C(=O)[C@H]2[C@H]3C(=O)N(c4ccccc4)C(=O)[C@H]3C3C=CC=NN32)cc1` (some centres undefined), for which the inhibition was 2.34% (inactive). For `CC(C)CN1CCN(Cc2ccc3ncccc3c2)CC1CCO` (centres undefined), the inhibition is 5.67% (inactive). For the molecule `O=C(CN1C(=O)c2ccccc2S1(=O)=O)Nc1ccccc1`, the inhibition is -2.01% (inactive).

`COc1ccc(OC)c(C(=O)c2coc3ccc(O)cc23)c1`: the inhibition is -2.55% (inactive). With `CC(NC(=O)c1ccc(OC2CCN(Cc3ccccn3)CC2)cc1)c1ccccc1` (centres undefined), the inhibition was -1.87% (inactive). On to `Cn1cc(CN2CCC(C(=O)N3CCCCC3)CC2)c(-c2ccccc2F)n1`, for which the inhibition is 4.74% (inactive). To `CC(=O)N1CCN(c2ccc(OC[C@H]3CO[C@](Cn4ccnc4)(c4ccc(Cl)cc4Cl)O3)cc2)CC1` belongs 6.45% (inactive). Take `COC(=O)c1[nH]c2ccccc2c1NC(=O)CN1CCN(C/C=C/c2ccccc2)CC1`: the inhibition is 0.97% (inactive). As for `N#CCC(N)=C(C#N)C#N`, the inhibition is 0.67% (inactive).

For `O=C1Cc2ccccc2C(c2ccccc2)N1` (centres undefined), the inhibition was 0.84% (inactive). Take `O=C1OC(Nc2ccc3c(c2)OCO3)c2ccccc21` (centres undefined): the inhibition was 3.54% (inactive).

`CC(C)CC(=O)Nc1ccc2oc(-c3ccncc3)nc2c1`: the inhibition was 1.75% (inactive). As for `Cc1cccc(C)c1NS(=O)(=O)c1ccc(NC(=O)c2ccc(Cl)c([N+](=O)[O-])c2)cc1`, the inhibition is 5.98% (inactive).

With `COC(=O)CN1CC(=O)N(c2ccccc2)C1=S`, the inhibition was -0.98% (inactive).

With `COC(=O)c1ccc2c(c1)C(=O)/C(=C/c1ccc(O)cc1)O2`, the inhibition was 2.19% (inactive). The same measure for `CC(=O)OC[C@H]1O[C@@H](Sc2cccc3cccnc23)[C@H](OC(C)=O)[C@@H](OC(C)=O)[C@H]1OC(C)=O`: 1.27% (inactive). In the case of `CC1(C)CC(=O)C(C2(O)C(=O)Nc3ccccc32)CO1` (centres undefined), the inhibition is 7.91% (inactive). Consider `CCOc1ccc2nc(N/C(N)=N/S(C)(=O)=O)nc(C)c2c1`, for which the inhibition was -1.87% (inactive). On to `COC(=O)c1[nH]c2ccc(C)cc2c1NC(=O)CN1CCc2cc(OC)c(OC)cc2C1`, for which the inhibition is 0.78% (inactive). As for `OCC1CCN(Cc2cn(Cc3ccccc3)nc2-c2cc3ccccc3o2)CC1`, the inhibition was -3.81% (inactive). `CCN1C(=O)C(CC(=O)Nc2ccc(OC)cc2)N(CCc2ccc(F)cc2)C1=S` (centres undefined): the inhibition was 3.71% (inactive). With `O=c1c(-c2ccccc2)c(O)c2cccc3c2n1CCC3`, the inhibition is 5.09% (inactive). As for `CCCCC/C=C\C[C@H](O)/C=C/c1cccc(C[C@H](O)CCCCO)n1`, the inhibition was 4.29% (inactive). `c1ccc(Nc2ccccn2)nc1`: the inhibition is -4.7% (inactive). On to `CN(C)C(=O)C12CCC(C)(c3nc4ccccc4nc31)C2(C)C` (centres undefined), for which the inhibition is 3.6% (inactive).
